Measurements as given in ChEMBL document CHEMBL6078712, “Triterpenoid phthalimides as selective anti-cancer agents targeting mitochondrial apoptosis” (Eur J Med Chem, 2025).

Key:
[1] = Cytotoxicity against human K562-Tax cells assessed as inhibition of cell growth incubated for 72 hrs by MTS assay; format: functional, cell-based
Procedure, shortened: (§1)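 MTS assay on eight human cancer lines and two non-tumour fibroblast lines. IC50 is the concentration that inhibits cell growth by 50 %. SD typically up to 15 % of the mean.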

[2] = tested on: CEM-DNR; test: Cytotoxicity against human CEM-DNR cells assessed as inhibition of cell growth incubated for 72 hrs by MTS assay; format: functional, cell-based; procedure, shortened: as §1
[3] = Cytotoxicity against human MRC5 cells assessed as inhibition of cell growth incubated for 72 hrs by MTS assay; format: toxicity, cell-based; procedure, shortened: as §1
[4] = Cytotoxicity against human BJ cells assessed as inhibition of cell growth incubated for 72 hrs by MTS assay; format: toxicity, cell-based; procedure, shortened: as §1
[5] = tested on: K562; test: Cytotoxicity against human K562 cells assessed as inhibition of cell growth incubated for 72 hrs by MTS assay; format: functional, cell-based; conditions: K562, 72 h; procedure, shortened: as §1
[6] = tested on: A549; test: Cytotoxicity against human A549 cells assessed as inhibition of cell growth incubated for 72 hrs by MTS assay; format: functional, cell-based; conditions: A549, 72 h; procedure, shortened: as §1
[7] = tested on: CCRF-CEM; test: Cytotoxicity against human CCRF-CEM cells assessed as inhibition of cell growth incubated for 72 hrs by MTS assay; format: functional, cell-based; procedure, shortened: as §1
[8] = tested on: U2OS; test: Cytotoxicity against human U2OS cells assessed as inhibition of cell growth incubated for 72 hrs by MTS assay; format: functional, cell-based; procedure, shortened: as §1
[9] = tested on: HCT 116 TP53(-/-); test: Cytotoxicity against human HCT116-p53-null cells assessed as inhibition of cell growth incubated for 72 hrs by MTS assay; format: functional, cell-based; procedure, shortened: as §1
[10] = tested on: HCT-116; test: Cytotoxicity against human HCT-116 cells assessed as inhibition of cell growth incubated for 72 hrs by MTS assay; format: functional, cell-based; conditions: HCT-116, 72 h; procedure, shortened: as §1

Structure (SMILES)	IC50 [1]	IC50 [2]	IC50 at 72 h [3]	IC50 at 72 h [4]	IC50 [5]	IC50 [6]	IC50 [7]	IC50 [8]	IC50 [9]	IC50 [10]
CC(=O)Nc1ccc(N2C(=O)c3ccc([C@@H]4CC[C@]5(C(=O)O)CC[C@]6(C)[C@H](CC[C@@H]7[C@@]8(C)CC[C@H](OC(C)=O)C(C)(C)[C@@H]8CC[C@]76C)[C@@H]45)cc3C2=O)cc1	18.2 µM	20.8 µM	19.8 µM	31.2 µM	27.1 µM	27.1 µM	16.5 µM	24.3 µM	29.6 µM	24.4 µM
CC1(C)[C@@H](O)CC[C@]2(C)[C@H]3CC[C@@H]4[C@H]5[C@H](c6cc7c(c(-c8ccccc8)c6)C(=O)N(c6ccc(C#N)cc6)C7=O)CC[C@]5(C(=O)O)CC[C@@]4(C)[C@]3(C)CC[C@@H]12	> 50 µM	> 50 µM	> 50 µM	> 50 µM	> 50 µM	> 50 µM	14.2 µM	> 50 µM	> 50 µM	> 50 µM
CC1(C)[C@@H](O)CC[C@]2(C)[C@H]3CC[C@@H]4[C@H]5[C@H](c6cc7c(c(-c8ccccc8)c6)C(=O)NC7=O)CC[C@]5(C(=O)O)CC[C@@]4(C)[C@]3(C)CC[C@@H]12	10.4 µM	9.65 µM	32.4 µM	34.5 µM	7.58 µM	6.39 µM	7.18 µM	9.82 µM	7.43 µM	7.22 µM
CC1(C)[C@@H](O)CC[C@]2(C)[C@H]3CC[C@@H]4[C@H]5[C@H](c6ccc7c(c6)C(=O)N(c6ccc(C#N)cc6)C7=O)CC[C@]5(C(=O)O)CC[C@@]4(C)[C@]3(C)CC[C@@H]12	12.7 µM	27.3 µM	> 50 µM	> 50 µM	> 50 µM	> 50 µM	19.8 µM	> 50 µM	> 50 µM	> 50 µM
CC(=O)O[C@H]1CC[C@]2(C)[C@H]3CC[C@@H]4[C@H]5[C@H](c6ccc7c(c6)C(=O)N(c6cc[nH]n6)C7=O)CC[C@]5(C(=O)O)CC[C@@]4(C)[C@]3(C)CC[C@H]2C1(C)C	21.1 µM	25.4 µM	28.3 µM	30 µM	29.4 µM	27.1 µM	18.7 µM	26.2 µM	30.1 µM	24 µM
